Results pooled from the literature.
Compare with care: the assays were run in different laboratories.
Target: Casein kinase I isoform gamma-3 (CSNK1G3, Homo sapiens, UniProt Q9Y6M4)

Structure (SMILES) | observed | mode | method | tested at | quantity | value
CCCOc1ccc([C@@H]2[C@@H](C(=O)O)[C@H](c3ccc4c(c3)OCO4)CN2CC(=O)Nc2c(CC)cccc2CC)cc1 | cell-free assay |  | competition with immobilised ligand | 1 µM | remaining binding | 100%
CCOc1cc(-c2nncn2C)ccc1Nc1ncc2cc(C)nc(NCC(C)(C)C)c2n1 | enzyme activity | inhibitor | FRET | 1 µM | inhibition | < 15%
CC(C)CC(=O)N1CCc2nc(-c3ccc(Br)cc3)nc(N(C)Cc3ccccc3)c2C1 | cell-free assay |  | competition with immobilised ligand | 0.1 µM | remaining binding | 100%
Nc1ncnc2occ(-c3ccc(NC(=O)Nc4cc(C(F)(F)F)ccc4F)cc3)c12 | cell-free assay | inhibitor |  | 20 µM | remaining signal | 11%
Cn1c2c(Cl)c(Cl)ccc2c2cc[nH]c(=O)c21 | thermal stability |  | DSF | 10 µM | ΔTm | -0.2 °C
Cc1ccc(NC(=O)c2ccc(C)c(C(F)(F)F)c2)cc1C#Cc1nn(C2CCC(O)CC2)c2ncnc(N)c12 (centres unmarked) | cell-free assay |  |  | 10 µM | remaining signal | 103%
CCC1(CC)NC(=O)c2c(c3ccc(Cl)c(Cl)c3n2C)C1C#N (centres unmarked) | thermal stability |  | DSF | 10 µM | ΔTm | 0 °C
CS(=O)(=O)CCNCc1ccc(-c2ccc3ncnc(Nc4ccc(OCc5cccc(F)c5)c(Cl)c4)c3c2)o1 | cell-free assay |  |  | 0.5 µM | remaining signal | 104%
CN1CC(Oc2cnc(C#N)cc2-c2ccn3nc(NC(=O)C4CC4)cc3c2)C1 | enzyme activity | inhibitor |  | 1 µM | inhibition | 21%
CS(=O)(=O)c1cc(C2(NC(=O)c3cncc4c3cnn4-c3ccc(F)cc3)CC2)ccn1 | cell-free assay |  | competition with immobilised ligand | 1 µM | remaining binding | 100%
COc1cc(Nc2c(C#N)cnc3cc(OCCCN4CCN(C)CC4)c(OC)cc23)c(Cl)cc1Cl | cell-free assay |  |  | 0.5 µM | remaining signal | 98.3%
N#CC1c2c([nH]c3c(Cl)c(Cl)ccc23)C(=O)NC12CCCCC2 (racemic) | thermal stability |  | DSF | 10 µM | ΔTm | 0.2 °C
CC(C)(C)c1nc(-c2cccc(NS(=O)(=O)c3c(F)cccc3F)c2F)c(-c2ccnc(N)n2)s1 | enzyme activity | inhibitor | radiometric | 1 µM | remaining activity | 91%
CNC(=O)c1cc(Oc2ccc(NC(=O)Nc3ccc(Cl)c(C(F)(F)F)c3)cc2)ccn1 | enzyme activity | inhibitor |  | 10 µM | inhibition | 2%
Cn1c2c(c3ccc(Cl)c(Cl)c31)C(C#N)C1(CCCCC1)NC2=O (racemic) | thermal stability |  | DSF | 10 µM | ΔTm | -0.2 °C
NS(=O)(=O)c1cc(NC(=O)Cc2ccccc2)ccc1Oc1cccc(Cl)c1 | cell-free assay |  | competition with immobilised ligand | 1 µM | remaining binding | 74%
Cn1c2c(c3ccc(Cl)c(Cl)c31)C(C#N)C1(CCNCC1)NC2=O (racemic) | thermal stability |  | DSF | 10 µM | ΔTm | 2.9 °C
F[C@@H]1CCN(c2nccc(-c3cnn4ncccc34)n2)C1 | binding |  |  | 1 µM | remaining binding | 86%
CC(C)(O)[C@H]1CC[C@H](Nc2ccc3ncc(-c4cccc(C(F)(F)F)c4)n3n2)CC1 | enzyme activity | inhibitor |  | 1 µM | remaining activity | 90%
COc1cc2c(Nc3ccc(Br)cc3F)ncnc2cc1OCC1CCN(C)CC1 | cell-free assay |  |  | 0.5 µM | remaining signal | 98.1%
Cc1cc(-n2nc(Cc3cc(F)cc(C(F)(F)F)c3)nc2C)ccc1C(N)=O | cell-free assay |  | competition with immobilised ligand | 1 µM | remaining binding | 95%
N#CCCc1ccc2c(c1)-c1[nH]c3ccc([N+](=O)[O-])cc3c1CC(=O)N2 | cell-free assay |  |  | 0.5 µM | remaining signal | 89.7%
Cc1ccc(Nc2nccc(N(C)c3ccc4c(C)n(C)nc4c3)n2)cc1S(N)(=O)=O | enzyme activity | inhibitor |  | 10 µM | inhibition | 18%
CNC(=O)Nc1ccc2c(c1)CC[C@@]21OC(=O)N(CC(=O)N(Cc2ccc(F)cc2)[C@@H](C)C(F)(F)F)C1=O | cell-free assay |  | competition with immobilised ligand | 1 µM | remaining binding | 84%
COc1cc2ncnc(Nc3ccc(Oc4ccccc4)cc3C)c2cc1OC | enzyme activity | inhibitor |  | 1 µM | inhibition | 4%
C[C@@H](c1cccc(C#N)c1)n1cc(Cl)cc(C(N)=O)c1=N | cell-free assay |  | competition with immobilised ligand | 1 µM | remaining binding | 100%
Cc1sc(C(=O)NC2COC2)cc1-n1cc(NC(=O)Nc2c(F)cccc2Cl)cn1 | enzyme activity | inhibitor |  | 10 µM | remaining activity | 91.3%
O=S(=O)(NC1CCC(c2cc(F)ccc2F)(S(=O)(=O)c2ccc(Cl)cc2)CC1)C(F)(F)F (centres unmarked) | cell-free assay |  | competition with immobilised ligand | 1 µM | remaining binding | 83%
Cc1cnc(NC2CCOCC2)nc1-n1cnc(C(=O)NC(CN)c2cc(F)cc(Cl)c2)c1 (centres unmarked) | enzyme activity | inhibitor | radiometric | 1 µM | remaining activity | 33%
